In ChEMBL document CHEMBL1687799, “Mutational analysis of flucytosine resistance in Candida glabrata” (2010):

Legend:
Type in all cases: functional
Nakaseomyces glabratus [1] = assay: Antimicrobial activity against 5-fluorocytosine resistant Candida glabrata isolate TE34-78 harboring Fcr1 L136R mutant assessed as lowest concentration inhibiting growth >=80% by broth microdilution method
In short: (§1)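 Broth microdilution with 5FC or 5FU in RPMI 1640 buffered with 0.165 M MOPS, pH 7.0, plus 2% dextrose, replacing the YPD of the cited protocol. Drug stocks were in 50% DMSO, and final DMSO was ≤0.5%. Plates were incubated at 35°C and read at 630 nm. MIC was the lowest concentration giving ≥80% growth inhibition relative to the drug-free control.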

Nakaseomyces glabratus [2] = assay: Antimicrobial activity against 5-fluorocytosine resistant and ura3 harboring Candida glabrata 66032u-FC3 harboring Fcy1 H59D mutant assessed as lowest concentration inhibiting growth >=80% by broth microdilution method; in short: as §1
Nakaseomyces glabratus [3] = assay: Antimicrobial activity against 5-fluorocytosine resistant Candida glabrata 66032-FC4 harboring Fcy1 A15D mutant assessed as lowest concentration inhibiting growth >=80% by broth microdilution method; in short: as §1
Nakaseomyces glabratus [4] = assay: Antimicrobial activity against 5-fluorocytosine resistant Candida glabrata 66032-FC1 harboring Fur1 183K mutant assessed as lowest concentration inhibiting growth >=80% by broth microdilution method; in short: as §1
Nakaseomyces glabratus [5] = assay: Antimicrobial activity against 5-fluorocytosine resistant and ura3 harboring Candida glabrata 66032u-FC10 harboring Fcy2L Q396stop mutant assessed as lowest concentration inhibiting growth >=80% by broth microdilution method; in short: as §1
Nakaseomyces glabratus [6] = assay: Antimicrobial activity against 5-fluorocytosine resistant Candida glabrata 66032-FC6 harboring Fcy1 G11D mutant assessed as lowest concentration inhibiting growth >=80% by broth microdilution method; in short: as §1
Nakaseomyces glabratus [7] = assay: Antimicrobial activity against 5-fluorocytosine resistant and ura3 harboring Candida glabrata BG14-FC8 harboring Fcy2L E238-V277dup mutant assessed as lowest concentration inhibiting growth >=80% by broth microdilution method; in short: as §1
Nakaseomyces glabratus [8] = assay: Antimicrobial activity against 5-fluorocytosine resistant and ura3 harboring Candida glabrata BG14 assessed as lowest concentration inhibiting growth >=80% by broth microdilution method; in short: as §1
Nakaseomyces glabratus [9] = assay: Antimicrobial activity against 5-fluorocytosine resistant and ura3 harboring Candida glabrata 66032u-FC6 harboring Fcy1 T92deltastop mutant assessed as lowest concentration inhibiting growth >=80% by broth microdilution method; in short: as §1
Nakaseomyces glabratus [10] = assay: Antimicrobial activity against 5-fluorocytosine resistant Candida glabrata isolate 20408.055 harboring Fur1 G210D mutant assessed as lowest concentration inhibiting growth >=80% by broth microdilution method; in short: as §1
Nakaseomyces glabratus [11] = assay: Antimicrobial activity against 5-fluorocytosine resistant Candida glabrata isolate 20251.021 harboring Fcy1 T84L mutant assessed as lowest concentration inhibiting growth >=80% by broth microdilution method; in short: as §1
Nakaseomyces glabratus [12] = assay: Antimicrobial activity against 5-fluorocytosine resistant Candida glabrata 66032-FC5 harboring Fcy1 A15D mutant assessed as lowest concentration inhibiting growth >=80% by broth microdilution method; in short: as §1
Nakaseomyces glabratus [13] = assay: Antimicrobial activity against 5-fluorocytosine resistant Candida glabrata 66032-FC2 harboring Fur1 deltaG73-V81mutant assessed as lowest concentration inhibiting growth >=80% by broth microdilution method; in short: as §1
Nakaseomyces glabratus [14] = assay: Antimicrobial activity against 5-fluorocytosine resistant and ura3 harboring Candida glabrata 66032u assessed as lowest concentration inhibiting growth >=80% by broth microdilution method; in short: as §1
Nakaseomyces glabratus [15] = assay: Antimicrobial activity against 5-fluorocytosine resistant Candida glabrata 66032 assessed as lowest concentration inhibiting growth >=80% by broth microdilution method; in short: as §1
Nakaseomyces glabratus [16] = assay: Antimicrobial activity against 5-fluorocytosine resistant and ura3 harboring Candida glabrata BG14-FC4 harboring Fcy1 E17stop mutant assessed as lowest concentration inhibiting growth >=80% by broth microdilution method; in short: as §1
Nakaseomyces glabratus [17] = assay: Antimicrobial activity against 5-fluorocytosine resistant Candida glabrata 66032-FC3 harboring Fur1 G71V mutant assessed as lowest concentration inhibiting growth >=80% by broth microdilution method; in short: as §1
Nakaseomyces glabratus [18] = assay: Antimicrobial activity against 5-fluorocytosine resistant and ura3 harboring Candida glabrata 66032u-FC5 harboring Fcy2L E342stop mutant assessed as lowest concentration inhibiting growth >=80% by broth microdilution method; in short: as §1
Nakaseomyces glabratus [19] = assay: Antimicrobial activity against 5-fluorocytosine resistant Candida glabrata isolate TE34-75 harboring FcY2J 1384F mutant assessed as lowest concentration inhibiting growth >=80% by broth microdilution method; in short: as §1
Nakaseomyces glabratus [20] = assay: Antimicrobial activity against 5-fluorocytosine resistant and ura3 harboring Candida glabrata 66032u-FC1 harboring Fcy2L W291stop mutant assessed as lowest concentration inhibiting growth >=80% by broth microdilution method; in short: as §1

Measured: MIC

Nc1nc(=O)[nH]cc1F [FLUCYTOSINE]
1 µg/mL: Nakaseomyces glabratus [5] | Nakaseomyces glabratus [7] | Nakaseomyces glabratus [18] | Nakaseomyces glabratus [20]
0.25 µg/mL: Nakaseomyces glabratus [19]
8 ng/mL: Nakaseomyces glabratus [14]
0.03 µg/mL: Nakaseomyces glabratus [8] | Nakaseomyces glabratus [15]
≥ 32 µg/mL: all other assays above
